A word on the pIC50: it is the IC50 on a negative log10 scale, so that one unit is a factor of ten. High values mean a low IC50, low ones a high IC50.

pIC50: −log10 of the molar value. The source made the active and inactive calls.

The nature of data set [1]: […] from rat cerebral cortex Sodium channel site 2. Type of data set: tissue-based.
The subject of data set [2] is Mus musculus. Description: Anticonvulsant activity in mouse assessed as protection against 6 Hz psychomotor seizure at 100 mg/kg, ip after 1 hr. The data set is classed as functional, organism-based. In a few lines: (§1)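 Suspension in 0.5% methylcellulose given ip to mice; corneal stimulation with 0.2 ms monopolar rectangular pulses at 6 Hz for 3 s from a constant current device, mice restrained then released to observation cage. Protected if normal exploratory behaviour resumed within 10 s of stimulation. Scored as protected/tested, 4 mice per group.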

The test system of data set [3] is Mus musculus. Put plainly: Anticonvulsant activity in mouse assessed as protection against 6 Hz psychomotor seizure at 100 mg/kg, ip after 2 hrs. Type of data set: functional, organism-based. In a few lines: as §1
In data set [4] the test system is Mus musculus. Put plainly: Anticonvulsant activity in mouse assessed as protection against 6 Hz psychomotor seizure at 100 mg/kg, ip after […]. Type of data set: functional, organism-based.
Data set [5] deals with Mus musculus. Put plainly: Anticonvulsant activity in mouse assessed as protection against 6 Hz psychomotor seizure at 100 mg/kg, ip after 4 hrs. Type of data set: functional, organism-based. In a few lines: as §1
Data set [6] relates to Mus musculus. Put plainly: Neurotoxicity in mouse at 100 mg/kg, ip after […] by rotarod test. Type of data set: toxicity, organism-based. To be noted: in vivo.
Data set [7] relates to Mus musculus. Description: Anticonvulsant activity in mouse assessed as protection against maximal electric shock-induced seizures at 30 mg/kg, ip measured after 0.5 hrs. The data set is classed as functional, organism-based. The procedure, abridged:
(§2)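 Mice dosed ip with suspension in 0.5% methylcellulose; maximal electroshock applied at the listed time after dosing. Protection = abolition of hindlimb tonic extension component of seizure; reported as animals protected/animals tested.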

Data set [8] relates to Mus musculus. Put plainly: Anticonvulsant activity in mouse assessed as protection against maximal electric shock-induced seizures at 30 mg/kg, ip measured after 4 hrs. Type of data set: functional, organism-based. In a few lines: as §2
The test system of data set [9] is Mus musculus. Description: Anticonvulsant activity in mouse assessed as protection against maximal electric shock-induced seizures at 100 mg/kg, ip measured after 4 hrs. Type of data set: functional, organism-based. In a few lines:
as §2

For data set [10], the system named is Mus musculus. Put plainly: Anticonvulsant activity in mouse assessed as protection against subcutaneous pentylenetetrazol-induced seizures at 30 mg/kg, ip measured after 0.5 hrs. Type of data set: functional, organism-based. In a few lines:
(§3)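 Mice dosed ip as 0.5% methylcellulose suspension; pentylenetetrazole 85 mg/kg in 0.9% NaCl injected subcutaneously into posterior midline, animals watched at least 30 min. Protection = no threshold seizure (single clonic spasm episode lasting ≥5 s); scored protected/tested.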

Data set [11] has as its system Mus musculus. Description: Anticonvulsant activity in mouse assessed as protection against subcutaneous pentylenetetrazol-induced seizures at 30 mg/kg, ip measured after 4 hrs. Type of data set: functional, organism-based. In a few lines: as §3
In data set [12] the test system is Mus musculus. Put plainly: Anticonvulsant activity in mouse assessed as protection against subcutaneous pentylenetetrazol-induced seizures at 100 mg/kg, ip measured after 4 hrs. The data set is classed as functional, organism-based. The procedure, abridged:
as §3

In data set [13] the test system is Mus musculus. Description: Neurotoxicity in mouse at 30 mg/kg, ip after 0.5 hrs by rotarod test. Type of data set: toxicity, organism-based. To be noted: in vivo. The procedure, abridged: (§4)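 Mice were dosed ip with compound suspended in 0.5% methylcellulose. Rotarod: a 1 in. knurled rod turning at 6 rpm. Neurotoxicity was scored as failure to stay on the rod for at least 1 min in each of three trials. Results are given as the number of animals affected out of the number tested.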
For orientation: Falling from the rotarod earlier than controls is read as motor impairment.

The test system of data set [14] is Mus musculus. Put plainly: Neurotoxicity in mouse at 30 mg/kg, ip after 4 hrs by rotarod test. The data set is classed as toxicity, organism-based. To be noted: in vivo. The procedure, abridged:
as §4

For data set [15], the system named is Mus musculus. Description: Neurotoxicity in mouse at 100 mg/kg, ip after 0.5 hrs by rotarod test. To be noted: in vivo. Type of data set: toxicity, organism-based. In a few lines: as §4
The test system of data set [16] is Mus musculus. Description: Neurotoxicity in mouse at 100 mg/kg, ip after 4 hrs by rotarod test. To be noted: in vivo. The data set is classed as toxicity, organism-based. The procedure, abridged: as §4
Data set [17] deals with Mus musculus. Description: Neurotoxicity in mouse at 300 mg/kg, ip after 0.5 hrs by rotarod test. The data set is classed as toxicity, organism-based. The conditions noted are these: in vivo. In a few lines: as §4
For data set [18], the system named is Mus musculus. Description: Neurotoxicity in mouse at 300 mg/kg, ip after 4 hrs by rotarod test. Type of data set: toxicity, organism-based. The conditions noted are these: in vivo. In a few lines:
as §4

In data set [19] the test system is Mus musculus. Description: Anticonvulsant activity in mouse assessed as protection against maximal electric shock-induced seizures at 100 mg/kg, ip measured after […]. Type of data set: functional, organism-based.
Data set [20] has as its system Mus musculus. Description: Anticonvulsant activity in mouse assessed as protection against 6 Hz psychomotor seizure at 50 mg/kg, ip after 0.5 hrs. Type of data set: functional, organism-based. In a few lines: as §1
The subject of data set [21] is Mus musculus. Put plainly: Anticonvulsant activity in mouse assessed as protection against 6 Hz psychomotor seizure at 50 mg/kg, ip after 1 hr. Type of data set: functional, organism-based. In a few lines:
as §1

For data set [22], the system named is Mus musculus. Description: Anticonvulsant activity in mouse assessed as protection against 6 Hz psychomotor seizure at 50 mg/kg, ip after 2 hrs. The data set is classed as functional, organism-based. In a few lines: as §1
Data set [23] relates to Mus musculus. Put plainly: Anticonvulsant activity in mouse assessed as protection against 6 Hz psychomotor seizure at 50 mg/kg, ip after 4 hrs. Type of data set: functional, organism-based. In a few lines:
as §1

In data set [24] the test system is Mus musculus. Description: Neurotoxicity in mouse at 50 mg/kg, ip after 0.5 hrs by rotarod test. The conditions noted are these: in vivo. Type of data set: toxicity, organism-based. In a few lines: as §4
In data set [25] the test system is Mus musculus. Put plainly: Neurotoxicity in mouse at 50 mg/kg, ip after 1 hr by rotarod test. Type of data set: toxicity, organism-based. The conditions noted are these: in vivo. In a few lines:
as §4

The test system of data set [26] is Mus musculus. Description: Neurotoxicity in mouse at 50 mg/kg, ip after 2 hrs by rotarod test. Type of data set: toxicity, organism-based. To be noted: in vivo. In a few lines: as §4
For data set [27], the system named is Mus musculus. Description: Neurotoxicity in mouse at 50 mg/kg, ip after 4 hrs by rotarod test. Type of data set: toxicity, organism-based. To be noted: in vivo. The procedure, abridged:
as §4

Data set [28] deals with Mus musculus. Put plainly: Anticonvulsant activity in mouse assessed as protection against maximal electric shock-induced seizures at 100 mg/kg, ip measured after 0.5 hrs. Type of data set: functional, organism-based. The procedure, abridged:
as §2

In data set [29] the test system is Mus musculus. Put plainly: Anticonvulsant activity in mouse assessed as protection against maximal electric shock-induced seizures at 100 mg/kg, ip measured after 1 hr. The data set is classed as functional, organism-based. The procedure, abridged: as §2
Data set [30] has as its system Mus musculus. Description: Neurotoxicity in mouse at 100 mg/kg, ip after 1 hr by rotarod test. The data set is classed as toxicity, organism-based. To be noted: in vivo. In a few lines: as §4

In the case of `COc1ccc(C(=O)O[C@H]2CC[C@@]3(C)[C@@H]4CC[C@H]5[C@]6(O)C[C@H](O)[C@@]7(O)[C@@H](CN8C[C@@H](C)CC[C@H]8[C@@]7(C)O)[C@]6(O)C[C@@]53O[C@]24O)cc1OC` [VERATRIDINE], in data set [1], the pIC50 was 5.40.

In the case of `Cc1cccc(OCCOCCNC(C)CO)c1C` (centres undefined), the result in data set [2] and in data set [4] was Active. For the same molecule, the result in data set [3], in data set [5], in [7], in data set [8], in data set [9] and in [10] was inactive. The outcome in data set [11] and in data set [12] was inactive. The Activity entry in data set [6] is “Toxic”; in data set [13], “Non-toxic”; in data set [14] it was “Non-toxic”; in data set [15], “Toxic”; in data set [16] it was “Non-toxic”; in data set [17], “Toxic”. For the same molecule, the Activity entry in data set [18] is reported as “Non-toxic”.

As to `Cc1cccc(OCCN[C@@H]2CCCC[C@H]2O)c1C` (racemic), the outcome in [19], in data set [28] and in data set [29] was Active. In addition, the outcome in [20], in [21], in [22], in data set [23] and in [9] was inactive. In addition, the Activity result is listed as “Non-toxic” in [24]; “Non-toxic” in data set [25]; “Non-toxic” in data set [26]; “Non-toxic” in data set [27]; “Toxic” in [6]; “Toxic” in data set [15]. The Activity result in data set [30] is on record as “Toxic”; in data set [16], “Non-toxic”.

(Values after ChEMBL document CHEMBL3774372, “Design, physico-chemical properties and biological evaluation of some new N-[(phenoxy)alkyl]- and N-{2-[2-(phenoxy)ethoxy]ethyl}aminoalkanols as anticonvulsant agents” (Bioorg Med Chem, 2016).)
